G6PDH counter: L. mesenteroides G6PDH inhibitors, counter-screen for G6PDH-coupled screening assays, biochemical, Leuconostoc mesenteroides enzyme | glucose-6-phosphate dehydrogenase [Leuconostoc mesenteroides] | Purified L. mesenteroides G6PDH, diaphorase/resazurin coupled fluorescence, 45 min | inhibition, % at 5 µM | hit rate 0.12% among 200,000 | AID 1020, 2008
Diaphorase act: compounds boosting diaphorase resazurin reduction – biochemical, uHTS, resorufin fluorescence, counter-screen for diaphorase-coupled primary assays, primary screen; Diaphorase/resazurin coupled assay, 16 min; hits give high values; 1 = vehicle wells, 0 = NADH-free wells; activation factor at 20 µM; hit rate 0.005% among 190,000;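 active means diaphorase activity raised at least twofold by the compound at 20 µM; inactive means activation factor below 2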
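System – purified diaphorase enzyme from Clostridium kluyveri · Input – enzyme 0.07 U/mL final · Also added – final NADH 0.114 mM, resazurin 0.1 mM · Measured by – fluorescence of resorufin, 544 nm excitation, 590 nm emission · Timing – 16 min enzyme reaction, ambient temperature · Measure – resorufin increase flagging diaphorase activators or reducers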
Redox H2O2 prof: compounds producing H2O2 with reducing agent – biochemical, NIH compound library profiling, artefact control for MLSCN library redox annotation, primary screen; DTT-dependent redox cycling H2O2, phenol red/HRP absorbance; 100% = 100 µM peroxide control, 0% = buffer; hit rate 0.03% among 200,000; activation, % at 10 µM; AID 878, 2007;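 active means activation of at least 50% relative to the plate's high and low controls in the primary single-dose screen; inactive means activation below 50%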;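 further: compound incubated with DTT at 0.8 mM final as the reducing agent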
PfGluPho inh: PfG6PD enzyme inhibitors, primary screen, biochemical, fluorescence intensity, uHTS; glucose-6-phosphate dehydrogenase-6-phosphogluconolactonase (Plasmodium falciparum 3D7); PfGluPho enzyme, NADPH resazurin-diaphorase fluorescence; inhibition, % at 20 µM; hit rate 0.78% among 350,000;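 active means inhibition reaching at least a set limit at 20 µM in the primary screen, cut at about 59% in these data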
L major viab: Leishmania major promastigote growth inhibition, primary screen | Leishmania major promastigotes, resazurin fluorescence viability | inhibition, % at 10 µM | hit rate 9% among 200,000;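 further: promastigotes grown with compound for 44 hours at 28 °C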
Diaphorase inh: diaphorase inhibitors and chemical oxidizers, primary screen, counter-screen for diaphorase-coupled primary assays, biochemical, uHTS, resorufin fluorescence; diaphorase resazurin-to-resorufin fluorescence, NADH, 16 min; bacterial (C. kluyveri) enzyme, not human; inhibition, % at 20 µM; hit rate 0.69% among 190,000;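 active means primary screen inhibition at 20 µM above a set limit, cut at about 50% in these data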
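material = Clostridium kluyveri diaphorase enzyme | amount = 0.14 U/mL diaphorase, enzyme working solution | schedule = incubation 16 min, room temperature | detection = fluorescence of resorufin formed from resazurin, Ex 544/Em 590 nm | benchmarks = positive control minus NADH, DMSO neutral control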
A number is an active result. The sample as a whole holds a higher share of hits than the screen did. Unless noted, no stated cut-off is given here; in the data, active means inhibition above about 50%; inactive means the rest.

How did COc1cccc(NC(=O)COC(=O)C2CC2)c1 do in these assays?
PfGluPho inh: inactive

Results for O=C(COc1cc(Cl)c(Cl)cc1Cl)NC(=O)Nc1ccc2c(c1)OCCO2 ?
G6PDH counter: inactive; Diaphorase act: inactive; Redox H2O2 prof: inactive; PfGluPho inh: inactive; L major viab: 63; Diaphorase inh: inactive

How did O=C(COc1ccc2c(-c3ccccc3)cc(=O)oc2c1)NC1CCS(=O)(=O)C1 (centres undefined) do in these assays?
PfGluPho inh: inactive

How did O=C(c1ccccc1)c1ccc(OCCOCCN2CCN(Cc3ccccc3)CC2)cc1 do in these assays?
G6PDH counter: inactive; Diaphorase act: inactive; Redox H2O2 prof: inactive; PfGluPho inh: inactive; L major viab: 56.1; Diaphorase inh: inactive

How did O=C(/C=C/c1ccc(Cl)cc1)N(c1ccccn1)C1CCCCC1 do in these assays?
G6PDH counter: inactive; Diaphorase act: inactive; PfGluPho inh: inactive; L major viab: 83; Diaphorase inh: inactive

Results for O=Cc1ccc(Sc2nnc(-c3ccccc3)o2)c([N+](=O)[O-])c1 ?
G6PDH counter: inactive; Diaphorase act: inactive; Redox H2O2 prof: inactive; PfGluPho inh: 94; L major viab: inactive; Diaphorase inh: inactive

How did C[n+]1c(/C=C/c2ccc3c(c2)OCO3)ccc2ccccc21 do in these assays?
G6PDH counter: inactive; Diaphorase act: inactive; Redox H2O2 prof: inactive; PfGluPho inh: inactive; L major viab: 77; Diaphorase inh: inactive

How did O=C(Oc1c(Cl)cc(Cl)c2cccnc12)c1cccc([N+](=O)[O-])c1 do in these assays?
G6PDH counter: inactive; Diaphorase act: inactive; Redox H2O2 prof: inactive; PfGluPho inh: inactive; L major viab: 70; Diaphorase inh: inactive

What do the screens show for `COC(=O)C[C@@H]1C[C@@H]2c3cc(NC(=O)NC4CCCCC4)ccc3O[C@@H]2[C@H](CO)O1`?
PfGluPho inh: inactive

What do the screens show for `COc1ccc(/C=N/NC(=O)c2nc(-c3ccccc3)n(-c3ccccc3)n2)c(O)c1`?
G6PDH counter: inactive; Diaphorase act: inactive; Redox H2O2 prof: inactive; PfGluPho inh: inactive; L major viab: 99; Diaphorase inh: inactive

Results for Cc1c(C(=O)NCc2cccnc2)sc2nc(-c3ccc(F)cc3)cn12 ?
G6PDH counter: inactive; Diaphorase act: inactive; Redox H2O2 prof: inactive; PfGluPho inh: inactive; L major viab: 96; Diaphorase inh: inactive

What do the screens show for `COc1ccc(C2CC(c3ccc(Br)cc3)Nc3nc(N)nn32)cc1` (centres undefined)?
G6PDH counter: inactive; Diaphorase act: inactive; Redox H2O2 prof: inactive; PfGluPho inh: inactive; L major viab: inactive; Diaphorase inh: inactive

How did CCOc1ccc2[nH]c(=O)c(CN(Cc3cccs3)C(CC)c3nnnn3C(C)(C)CC)cc2c1 (centres undefined) do in these assays?
G6PDH counter: inactive; Diaphorase act: inactive; Redox H2O2 prof: inactive; PfGluPho inh: inactive; L major viab: 75; Diaphorase inh: inactive

Results for Cc1ccc(Cl)cc1N1CCN(C(c2cccnc2)c2nnnn2C2CCCCC2)CC1 (centres undefined) ?
G6PDH counter: inactive; Diaphorase act: inactive; Redox H2O2 prof: inactive; PfGluPho inh: inactive; L major viab: 99; Diaphorase inh: inactive

Results for COc1ccc(N2CCN(Cc3cc(OC)c(O)c([N+](=O)[O-])c3)CC2)cc1 ?
G6PDH counter: inactive; Diaphorase act: inactive; Redox H2O2 prof: inactive; PfGluPho inh: inactive; L major viab: inactive; Diaphorase inh: inactive

What do the screens show for `OCC1(Cc2cccc(C(F)(F)F)c2)CCN(Cc2cc(F)cc(F)c2)CC1`?
G6PDH counter: inactive; Diaphorase act: inactive; Redox H2O2 prof: inactive; PfGluPho inh: inactive; L major viab: 86; Diaphorase inh: inactive

How did CCCN(CCC)S(=O)(=O)c1ccc(C(=O)Nc2nnc(CSC)o2)cc1 do in these assays?
G6PDH counter: inactive; Diaphorase act: inactive; Redox H2O2 prof: inactive; PfGluPho inh: inactive; L major viab: inactive; Diaphorase inh: inactive

Results for Cc1ccccc1NC(=O)C(=Cc1ccc(C(=O)O)cc1)C(=O)Nc1ccccc1C ?
G6PDH counter: inactive; Diaphorase act: inactive; Redox H2O2 prof: inactive; PfGluPho inh: inactive; L major viab: inactive; Diaphorase inh: inactive

Results for COc1ccc(C(=O)OC(COc2ccccc2)Cn2ccnc2)cc1 (centres undefined) ?
G6PDH counter: inactive; Diaphorase act: inactive; Redox H2O2 prof: inactive; PfGluPho inh: inactive; L major viab: 100; Diaphorase inh: inactive

Results for CCOc1ccc(NC(=S)N2CCN(CCN3C(=O)c4cccc5cccc(c45)C3=O)CC2)cc1 ?
G6PDH counter: inactive; Diaphorase act: inactive; Redox H2O2 prof: inactive; PfGluPho inh: inactive; L major viab: 71; Diaphorase inh: inactive

Results for CCn1c(-c2cccnc2Cl)nc2ccccc21 ?
G6PDH counter: inactive; Diaphorase act: inactive; Redox H2O2 prof: inactive; PfGluPho inh: inactive; L major viab: inactive; Diaphorase inh: inactive

Results for CC(=O)CSc1nc2ccc(Nc3nc(N4CCOCC4)nc(N4CCOCC4)n3)cc2s1 ?
G6PDH counter: inactive; Diaphorase act: inactive; Redox H2O2 prof: inactive; PfGluPho inh: inactive; L major viab: 64; Diaphorase inh: inactive

How did CC(=O)N1c2c(cc(Br)cc2S(=O)(=O)NCc2cccnc2)CC1C (centres undefined) do in these assays?
G6PDH counter: inactive; Diaphorase act: inactive; Redox H2O2 prof: inactive; PfGluPho inh: inactive; L major viab: inactive; Diaphorase inh: inactive

How did O=C(N/N=C/c1cc(Cl)ccc1O)c1ccccc1Br do in these assays?
G6PDH counter: inactive; Diaphorase act: inactive; Redox H2O2 prof: inactive; PfGluPho inh: inactive; L major viab: 98; Diaphorase inh: inactive

How did CCC(=O)Oc1ccc(C(=O)Nc2c[nH]c(=O)[nH]c2=O)cc1 do in these assays?
G6PDH counter: inactive; Diaphorase act: inactive; Redox H2O2 prof: inactive; PfGluPho inh: inactive; L major viab: inactive; Diaphorase inh: inactive

Results for O=C(O)c1ccccc1Cc1ccc2c(c1)CCCC2 ?
PfGluPho inh: inactive

How did O=C(c1ccccc1)c1ccc(OCCCN2CCCC2)cc1 do in these assays?
G6PDH counter: inactive; Diaphorase act: inactive; Redox H2O2 prof: inactive; PfGluPho inh: inactive; L major viab: 99.0; Diaphorase inh: inactive

Results for COC(=O)CCCn1c(C)cc(C(=O)CCl)c1C ?
G6PDH counter: inactive; Diaphorase act: inactive; Redox H2O2 prof: inactive; PfGluPho inh: inactive; L major viab: 100.4; Diaphorase inh: inactive

Results for Cc1nn2c(N3CCCC3)cc(C(C)C)nc2c1-c1ccccc1 ?
G6PDH counter: inactive; Diaphorase act: inactive; Redox H2O2 prof: inactive; PfGluPho inh: inactive; L major viab: 86.7; Diaphorase inh: inactive

Source: PubChem
